# ChEMBL document CHEMBL3351971 (Bioorg Med Chem, 2014)
# Active and inactive are the calls of the source. The rule behind the calls is not given here.
# Assays:
# Leishmania infantum [1] = assay: Antileishmanial activity against axenically cultured Leishmania infantum chagasi MHOM/BR/00/1669 promastigotes assessed as inhibition of parasite growth after 24 hrs; conditions: chagasi MHOM/BR/00/1669, 24 h
# Leishmania infantum [2] = assay: Antileishmanial activity against intracellular Leishmania infantum chagasi MHOM/BR/00/1669 amastigotes infected in BALB/c mouse assessed as inhibition of parasite growth in spleen at 100 mg/kg, ip once daily treated after 30 days post infection for 30 days; type: functional, organism-based; parameters: dose 100 mg/kg
# Method in brief: (§1)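 Male BALB/c mice, 21 days old, infected IP with 1×10^7 Ficoll-purified metacyclic promastigotes; infection confirmed by liver and spleen imprints at 35 days. Compounds given IP at 100 mg/kg once daily for 30 days, 0.5 mL injected, n = 5 per group. Controls were Glucantime (80 mg/Kg intramuscular) and water. Liver and spleen collected afterwards; amastigotes detected qualitatively by anti-Leishmania immunohistochemistry with DAB.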
# Leishmania infantum [3] = assay: Antileishmanial activity against intracellular Leishmania infantum chagasi MHOM/BR/00/1669 amastigotes infected in mouse RAW264.7 cells assessed as inhibition of parasite growth after 48 hrs; type: functional, organism-based; conditions: chagasi MHOM/BR/00/1669, RAW264.7, 48 h
# Method in brief: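 RAW 264.7 macrophages (4×10^5/well, RPMI-1640 + 10% FBS) adhered for 24 h, then infected with promastigotes at 1:10 for 2 h. Non-adherent parasites rinsed off and cells held 72 h. Compounds added from ethanol stocks in six two-fold dilutions for 48 h at 37 °C, 5% CO2. Amastigotes detected by cell ELISA (saponin permeabilization, rabbit anti-Leishmania serum 1:500, peroxidase anti-rabbit, OPD, 492 nm).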
# Leishmania infantum [4] = assay: Antileishmanial activity against intracellular Leishmania infantum chagasi MHOM/BR/00/1669 amastigotes infected in BALB/c mouse assessed as inhibition of parasite growth in liver at 100 mg/kg, ip once daily treated after 30 days post infection for 30 days; type: functional, organism-based; parameters: dose 100 mg/kg
# Method in brief: as §1
# [5] = Cytotoxicity against mouse RAW264.7 cells assessed as cell survival at 100 ug/ml after 48 hrs by MTT assay; type: cell-based; conditions: read-out: Survival
# Method in brief: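 RAW 264.7 cells were seeded at 4×10^4/well. Compounds were dissolved at 0.2% in ethanol and diluted in M199 medium, highest concentration 100 µg/mL. Cells were exposed for 48 h at 37 °C in humidified 5% CO2, with […] vehicle controls. Viability was read by MTT.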
Compound,EC50 (Leishmania infantum [1]) [µg/mL],Activity (Leishmania infantum [2]),EC50 (Leishmania infantum [3]) [µg/mL],Activity (Leishmania infantum [4]),"viability at 48 h, 100 ug/ml [5] [%]"
C=CCc1ccc(OC(C)=O)c(OC)c1 [EUGENYL ACETATE],23.2,Active,18.5,Active,> 100
CC(=O)Oc1cc(C)ccc1C(C)C,9.07,inactive,10.9,Active,> 100
N=C(N)c1ccc(OCCCCCOc2ccc(C(=N)N)cc2)cc1 [PENTAMIDINE],5.3,–,–,–,85.6
C[C@@H]1[C@H](O)[C@@H](C)/C=C/C=C/C=C/C=C/C=C/C=C/C=C/[C@H](O[C@@H]2O[C@H](C)[C@@H](O)[C@H](N)[C@@H]2O)C[C@@H]2O[C@](O)(C[C@@H](O)C[C@@H](O)[C@H](O)CC[C@@H](O)C[C@@H](O)CC(=O)O[C@H]1C)C[C@H](O)[C@H]2C(=O)O [AMPHOTERICIN B],–,–,20.4,–,98.5
C=CCc1ccc(O)c(OC)c1 [EUGENOL],56.1,–,20.8,–,29
C=CCc1ccc(OC(=O)c2ccccc2)c(OC)c1 [EUGENYL BENZOAT],10.6,Active,14.9,Active,97.7
Cc1ccc(C(C)C)c(OC(=O)c2ccccc2)c1,8.67,Active,15.1,Active,63.6
MEGLUMINE ANTIMONATE,–,inactive,–,–,–
Cc1ccc(C(C)C)c(O)c1 [THYMOL],–,–,23.9,–,36.5
